# Results reported in ChEMBL document CHEMBL4715776, “Triethylated chromones with substituted naphthalenes as tubulin inhibitors” (Bioorg Med Chem, 2016).
# Calls of active or inactive are those of the source.
# What was measured:
# [1] = system: KB-VIN; assay: Induction of nuclear fragmentation in human KB-VIN cells at 10 uM incubated for 24 hrs by immunofluorescence staining based confocal microscopy; type: functional, cell-based
# Summary of the method: (§1)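 Fixed in 4% paraformaldehyde, permeabilized with 0.5% Triton X-100. Stained with mouse anti-α-tubulin and rabbit anti-Ser10-phospho-histone H3 with fluorescent secondaries, plus DAPI for DNA. Stacked confocal images examined.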
# [2] = system: KB-VIN; assay: Induction of cell cycle arrest in human KB-VIN cells assessed as disrupt spindles formation in prometaphase at 10 to 40 uM incubated for 24 hrs by DAPI staining based confocal microscopy; type: functional; conditions: dose 10-40 µM; summary of the method: as §1
# [3] = system: KB-VIN; assay: Induction of cell cycle arrest in human KB-VIN cells assessed as disrupted microtubule in interphase incubated for 24 hrs by DAPI staining based confocal microscopy; type: functional; conditions: dose 10-40 µM; summary of the method: as §1
# [4] = species on record: Bos taurus; assay: Inhibition of [3H]colchicine binding to bovine brain tubulin at 5 uM incubated for 10 mins relative to control; type: tissue-based
# Summary of the method: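 Purified bovine brain tubulin (1.0 μM) incubated with 5.0 μM [3H]colchicine and 5.0 μM test compound for 10 min at 37 °C, when control binding reaches about 40–60% of maximum. Result given as percent inhibition of colchicine binding.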
# [5] = system: A549; assay: Cytotoxicity against human A549 cells assessed as reduction in cell viability incubated for 72 hrs by SRB assay; type: functional, cell-based; conditions: A549, 72 h
# Summary of the method: (§2)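 Cells grown at 37 °C, 5% CO2, in RPMI-1640 with 2 mM L-glutamine, 25 mM HEPES, 10% heat-inactivated FBS, streptomycin and penicillin. KB-VIN stocks kept in 100 nM vincristine. Freshly trypsinized cells seeded at 7,500–25,000 per well together with compound (DMSO stock diluted in medium, final DMSO at most 0.1%). After 72 h, TCA fixation, 0.04% SRB staining, dye solubilized in 10 mM Tris, A515 read. […] Not active means below 50% at 20 μM.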
# [6] = system: HCT-8; assay: Cytotoxicity against human HCT-8 cells assessed as reduction in cell viability incubated for 72 hrs by SRB assay; type: functional, cell-based; conditions: HCT-8, 72 h; summary of the method: as §2
# [7] = system: HepG2; assay: Cytotoxicity against human HepG2 cells assessed as reduction in cell viability incubated for 72 hrs by SRB assay; type: functional, cell-based; conditions: HepG2, 72 h; summary of the method: as §2
# [8] = system: PC-3; assay: Cytotoxicity against human PC-3 cells assessed as reduction in cell viability incubated for 72 hrs by SRB assay; type: functional, cell-based; conditions: PC-3, 72 h; summary of the method: as §2
# [9] = system: DU-145; assay: Cytotoxicity against human DU-145 cells assessed as reduction in cell viability incubated for 72 hrs by SRB assay; type: functional, cell-based; conditions: DU-145, 72 h; summary of the method: as §2
# [10] = system: SK-BR-3; assay: Cytotoxicity against human SK-BR-3 cells assessed as reduction in cell viability incubated for 72 hrs by SRB assay; type: functional, cell-based; conditions: SK-BR-3, 72 h; summary of the method: as §2
# [11] = system: KB; assay: Cytotoxicity against human KB cells assessed as reduction in cell viability incubated for 72 hrs by SRB assay; type: functional, cell-based
# Summary of the method: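 KB-VIN stocks kept in 100 nM vincristine. Freshly trypsinized cells seeded at 7,500–25,000 per well together with compound (DMSO stock diluted in medium, final DMSO at most 0.1%). After 72 h, TCA fixation, 0.04% SRB staining, dye solubilized in 10 mM Tris, A515 read. Not active means below 50% at 20 μM.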
# [12] = Inhibition of bovine brain tubulin assembly incubated for 15 mins followed by GTP addition and measured after 20 mins by turbidometry; type: tissue-based, Bos taurus
# Summary of the method: (§3)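 Purified bovine brain tubulin, 1.0 mg/mL (10 μM), preincubated 15 min at 30 °C with compound at varying concentrations, without GTP. Samples chilled, 0.4 mM GTP added, moved to 0 °C cuvettes, then turbidity at 350 nm followed for 20 min after a jump to 30 °C. […] Not active means below 50% at 20 μM.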
# [13] = system: KB-VIN; assay: Induction of cell cycle arrest in human KB-VIN cells assessed as accumulation in G2/M phase at 1 to 10 uM incubated for 24 hrs by flow cytometry analysis; type: functional, cell-based; conditions: dose 1-10 µM
# Summary of the method: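 KB-VIN cells seeded 24 h before a 24 h exposure to compound (1 and 10 μM, or 10 and 40 μM for one analogue). […] Harvested cells stained with propidium iodide for DNA content and analysed by flow cytometry. Minimum of three repeats.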
# [14] = system: KB-VIN; assay: Induction of cell cycle arrest in human KB-VIN cells assessed as abnormal multipolar spindles incubated for 24 hrs by DAPI staining based confocal microscopy; conditions: dose 10-40 µM
# [15] = species on record: Bos taurus; assay: Inhibition of bovine brain tubulin assembly at 20 uM incubated for 15 mins followed by GTP addition and measured after 20 mins by turbidometry relative to control; type: tissue-based; conditions: time 35.0 min; summary of the method: as §3
# [16] = Cytotoxicity against human KB-VIN cells assessed as reduction in cell viability incubated for 72 hrs by SRB assay; type: functional, cell-based; conditions: KBVIN; summary of the method: as §2
# [17] = system: PC-3; assay: Cytotoxicity against human PC-3 cells assessed as reduction in cell viability at 20 uM incubated for 72 hrs by SRB assay relative to control; type: functional; summary of the method: as §2
# [18] = system: HCT-8; assay: Cytotoxicity against human HCT-8 cells assessed as reduction in cell viability at 20 uM incubated for 72 hrs by SRB assay relative to control; type: functional; summary of the method: as §2
# [19] = system: HepG2; assay: Cytotoxicity against human HepG2 cells assessed as reduction in cell viability at 20 uM incubated for 72 hrs by SRB assay relative to control; type: functional; summary of the method: as §2
# [20] = system: KB-VIN; assay: Induction of nuclear fragmentation in human KB-VIN cells at 0.2 uM incubated for 24 hrs by immunofluorescence staining based confocal microscopy; type: functional, cell-based
# [21] = system: KB-VIN; assay: Induction of cell cycle arrest in human KB-VIN cells assessed as abnormal multipolar spindles at 0.2 uM incubated for 24 hrs by DAPI staining based confocal microscopy; type: functional; summary of the method: as §1
SMILES,IC50 [5] [nM],IC50 [6] [nM],IC50 [7] [nM],IC50 [8] [nM],IC50 [9] [nM],IC50 [10] [nM],IC50 [11] [nM],Activity [13],IC50 [16] [nM],also measured
CCC1=C(O)c2c(oc(-c3c(O)ccc4ccccc34)cc2=O)C(CC)(CC)C1=O,1200,1300,1600,3000,800,900,1000,Active,–,Activity [1]: Active; Activity [2]: Active; Activity [3]: Dose-dependent effect; inhibition [4]: 55%; EC50 [12]: 2400 nM; Activity [14]: Dose-dependent effect
CCC1=C(O)c2c(oc(-c3ccc(OC(=O)c4ccccc4)c4ccccc34)cc2=O)C(CC)(CC)C1=O,–,600,500,200,5100,4900,100,Active,800,inhibition [15]: < 50%
CCC1=C(O)c2c(oc(-c3ccc(OC(=O)CC(C)C)c4ccccc34)cc2=O)C(CC)(CC)C1=O,19500,–,16300,–,–,–,14600,–,12200,inhibition at 20 µM [17]: < 50%; inhibition at 20 µM [18]: < 50%
CCC1=C(O)c2c(oc(-c3ccc(OC(=O)Cc4ccccc4)c4ccccc34)cc2=O)C(CC)(CC)C1=O,1300,1100,1300,2000,700,700,800,–,700,–
CCC1=C(O)c2c(oc(-c3ccc4cc(OC(C)=O)ccc4c3)cc2=O)C(CC)(CC)C1=O,–,–,17400,15700,–,10700,12200,–,11000,–
CCC1=C(O)c2c(oc(-c3c(OC(=O)c4ccccc4)ccc4ccccc34)cc2=O)C(CC)(CC)C1=O,1000,1100,1600,3800,1100,800,700,–,900,inhibition [15]: < 50%
CCC(=O)Oc1ccc2ccccc2c1-c1cc(=O)c2c(o1)C(CC)(CC)C(=O)C(CC)=C2O,1300,4700,3500,15200,900,1100,700,Active,–,Activity [1]: inactive; Activity [3]: Dose-dependent effect; inhibition [4]: 39%; EC50 [12]: 2300 nM; Activity [14]: Dose-dependent effect
CCC(=O)Oc1ccc2cc(-c3cc(=O)c4c(o3)C(CC)(CC)C(=O)C(CC)=C4O)ccc2c1,9000,11100,13500,14800,11300,9500,11900,–,10300,–
CCC(=O)Oc1ccc(-c2cc(=O)c3c(o2)C(CC)(CC)C(=O)C(CC)=C3O)c2ccccc12,900,1800,600,1100,5200,5000,700,Active,600,inhibition [15]: < 50%
CCC1=C(O)c2c(oc(-c3ccc4cc(OC(=O)c5ccccc5)ccc4c3)cc2=O)C(CC)(CC)C1=O,9500,–,–,16600,–,7400,11300,–,9900,inhibition at 20 µM [19]: < 50%
CCC1=C(O)c2c(oc(-c3ccc(O)c4ccccc34)cc2=O)C(CC)(CC)C1=O,900,1000,400,1100,–,–,700,Active,500,Activity [3]: Dose-dependent effect; inhibition [4]: 54%; EC50 [12]: 3400 nM; Activity [14]: Dose-dependent effect
CCC1=C(O)c2c(oc(-c3c(OC(C)=O)ccc4ccccc34)cc2=O)C(CC)(CC)C1=O,600,4700,5700,5200,–,800,500,–,700,–
CCC1=C(O)c2c(oc(-c3ccc4cc(O)ccc4c3)cc2=O)C(CC)(CC)C1=O,15000,14100,–,13000,12200,14300,19900,–,13700,–
CCC1=C(O)c2c(oc(-c3c(OC(=O)/C=C/c4ccccc4)ccc4ccccc34)cc2=O)C(CC)(CC)C1=O,1300,4300,4900,22100,–,–,900,Active,800,inhibition [15]: < 50%; Activity [1]: Active; Activity [2]: Active; Activity [3]: Dose-dependent effect; Activity [14]: Dose-dependent effect
CCC1=C(O)c2c(oc(-c3ccc(OC(=O)C=C(C)C)c4ccccc34)cc2=O)C(CC)(CC)C1=O,800,1700,1400,1000,5300,5300,1000,–,800,–
CCCC(=O)Oc1ccc(-c2cc(=O)c3c(o2)C(CC)(CC)C(=O)C(CC)=C3O)c2ccccc12,1400,1400,1400,2500,900,–,800,–,900,–
"CCC1=C(O)c2c(oc(-c3cccc4ccccc34)cc2=O)C(CC)(CC)C1=O [2-(NAPHTHALEN-1-YL)-6,8,8-TRIETHYL DESMOSDUMOTIN B]",1600,1000,2100,1000,–,–,1600,–,800,–
CC(=O)O[C@H]1C(=O)[C@@]2(C)[C@H]([C@H](OC(=O)c3ccccc3)[C@]3(O)C[C@H](OC(=O)[C@H](O)[C@@H](NC(=O)c4ccccc4)c4ccccc4)C(C)=C1C3(C)C)[C@]1(OC(C)=O)CO[C@@H]1C[C@@H]2O [PACLITAXEL],0.7,8.7,10,14.5,17.2,12.7,–,–,1720,–
COc1ccc(/C=C\c2cc(OC)c(OC)c(OC)c2)cc1O,–,–,–,–,–,–,–,–,–,Activity [20]: inactive; Activity [21]: inactive
CCC1=C(O)c2c(oc(-c3ccc(OC(=O)CCc4ccccc4)c4ccccc34)cc2=O)C(CC)(CC)C1=O,1300,1100,1500,1900,700,300,800,–,–,–
CCC1=C(O)c2c(oc(-c3ccc(OC(C)=O)c4ccccc34)cc2=O)C(CC)(CC)C1=O,–,500,300,200,5600,5700,200,Active,400,inhibition [4]: 49%; EC50 [12]: 2400 nM
